Where two headings read alike, the source gives them in different places. Marks after values point to notes of the source that are not given here.
Columns and labels:
[1] = test system: canine MM cells (M1, M5, M2, M3, and Jones); experiment: MTS viability assay, 72h, canine MM cell lines; assay type: cell-based; settings: canine MM cells in vitro, single agent
canine MM cell = settings: cited from earlier work
[2] = test system: human cutaneous melanoma cells (WM3311, WM2032, WM853–2 and WM858); experiment: MTS viability assay, 72h, human cutaneous melanoma cell lines; assay type: cell-based
[3] = test system: Ras/MAPK and PI3K/Akt/mTOR signal transduction targets; assay type: cell-based, canine; settings: for target inhibition in vitro (western blot): trametinib 10 nM, sapanisertib 40 nM, 4 and 24h, M1, M5 and Jones
Procedure, shortened: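 Cell lysates were immunoblotted for p-AKT, p-S6 and p-ERK (pathway activation) and for cyclin D1, cyclin B1, Bim, Bcl-xl, Mcl-1 and p-Bad.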

[4] = Preliminary dose range study in mice with canine M1 or M5 MM xenografts; assay type: in vivo; settings: daily 3.0 mg/Kg, oral
[5] = assay type: in vivo, mice; settings: for Liver hepatocelluar vacuolation, numbers of animals / Renal tubules scattered isolated necrosis and regeneration, numbers of animals / Renal tubules zonal cortical degeneration/necrosis, numbers of animals / Spleen red and white pulp hypocellularity, numbers of animals / Spleen lymphocytolysis, numbers of animals / Spleen lymphoid and hematopoietic hyperplasia, numbers of animals / Bone marrow hypocellularity, numbers of animals: n = 5
Procedure, shortened: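 Non-tumor-bearing female nu/nu nude mice (n=5 per group) were dosed by oral gavage in 0.5% HPMC/0.2% Tween for 21 days. […] Bone marrow, kidney, spleen, liver and other organs were fixed for histopathology. Animals per lesion were counted and graded minimal/moderate/severe. Blood was taken into EDTA for complete counts before removal.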

[6] = test system: p-ERK, p-AKT, p-S6 and p-4E-BP1 in M1 or M5 canine MM xenografts; experiment: Drug target modulation in vivo in tumor xenografts; set-up: species or system mice; settings: three consecutive days; for p-ERK level in tumors: sapanisertib 2.0 mg/Kg or trametinib 5.0 mg/Kg oral
Procedure, shortened: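 Female nu/nu athymic nude mice, 6–8 weeks old, received 1×10⁶ M1 or M5 cells s.c. in the flank and were randomized at 75–150 mm³ (five per group). […] Tumor lysates went to western blot and fixed sections to H&E plus p-ERK/p-S6 IHC.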

[7] = test system: M1-derived metastatic subline; experiment: Tail vein injection metastasis study; assay type: in vivo, mice; settings: trametinib 5.0 mg/Kg daily, sapanisertib 2.0 mg/Kg three times a week, four-week treatment
[8] = Single administration plasma pharmacokinetics in tumor-bearing mice; assay type: in vivo; settings: mouse plasma
Procedure, shortened: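 Plasma and tumor were taken from two mice per group per timepoint over 2–48 h. Validated LC-MS/MS was used; sapanisertib was read by MRM m/z 310.2→268.1, calibrated 1–1000 ng/mL. Noncompartmental analysis for destructive sampling gave Cmax, T1/2 and AUC to last timepoint, with AUC error by Bailer's method.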

[9] = test system: M1 or M5 canine MM subcutaneous xenografts; settings: oral 5.0 mg/Kg trametinib or 2.0 mg/Kg sapanisertib EOD for 3 weeks, single agents
mTOR = settings: ATP-competitive mTOR selective inhibitor; ref https://adisinsight.springer.com/drugs/800030541; https://drugs.ncats.io/substance/JGH0DF1U03#activemoieties; cited from earlier work
[10] = patients receiving the clinically approved dose of 2 mg trametinib; cited from earlier work
[11] = sapanisertib 2mg/kg daily, no lesion
[12] = sapanisertib 2mg/kg daily, severity + minimal
[13] = sapanisertib 2mg/kg daily, severity ++ moderate
[14] = sapanisertib 2mg/kg daily, severity +++ severe
[15] = sapanisertib 2mg/kg every other day, no lesion
[16] = sapanisertib 2mg/kg every other day, severity + minimal

Q: With Nc1ccc(-c2ccc3ncc4ccc(=O)n(-c5cccc(C(F)(F)F)c5)c4c3c2)cn1 [Torin 2] as the molecule, how does the “cytotoxicity / sensitivity of cells” value [1] read?
A: highly effective

Q: With Cn1c(=O)n(-c2ccc(C(C)(C)C#N)cc2)c2c3cc(-c4cnc5ccccc5c4)ccc3ncc21 [dactolisib] as the molecule, how does the “cytotoxicity” value (canine MM cell; canine MM cells) read?
A: dose dependent cytotoxicity

Q: Which results are given for CC(C)n1nc(-c2ccc3oc(N)nc3c2)c2c(N)ncnc21 [sapanisertib]?
A: IC50 ([2]; Homo sapiens, WM2032, 72 h): 10 to 100 nM; cyclin expression (western blot) ([3]; canine MM cells): effective in reducing cyclin B1; phosphorylation of Bad ([3]; canine MM cells): inhibited phosphorylation of Bad; reciprocal activation of ERK1/2 ([3]; some cell lines): apparent reciprocal activation of ERK1/2; target inhibition in vitro (western blot) [3]: inhibited their respective Ras/MAPK and PI3K/Akt/mTOR signal transduction targets; tolerability [4]: not well tolerated; tolerability ([5]; 2.0 mg/Kg alone EOD): well tolerated; white blood cell counts finding ([5]; sapanisertib 2.0 mg/Kg daily): lymphopenia; Liver hepatocelluar vacuolation, numbers of animals [5, 11]: 2; Renal tubules scattered isolated necrosis and regeneration, numbers of animals [5, 11]: 5; Renal tubules zonal cortical degeneration/necrosis, numbers of animals [5, 11]: 1; Spleen red and white pulp hypocellularity, numbers of animals [5, 11]: 1; Liver hepatocelluar vacuolation, numbers of animals [5, 12]: 1; Renal tubules zonal cortical degeneration/necrosis, numbers of animals [5, 12]: 1; Spleen lymphocytolysis, numbers of animals [5, 12]: 5; Spleen lymphoid and hematopoietic hyperplasia, numbers of animals [5, 12]: 2; Spleen red and white pulp hypocellularity, numbers of animals [5, 12]: 2; Bone marrow hypocellularity, numbers of animals [5, 13]: 3 ^†; Liver hepatocelluar vacuolation, numbers of animals [5, 13]: 1; Renal tubules zonal cortical degeneration/necrosis, numbers of animals [5, 13]: 3; Spleen red and white pulp hypocellularity, numbers of animals [5, 13]: 2; Bone marrow hypocellularity, numbers of animals [5, 14]: 2; Liver hepatocelluar vacuolation, numbers of animals [5, 14]: 1; Bone marrow hypocellularity, numbers of animals [5, 15]: 5; Liver hepatocelluar vacuolation, numbers of animals [5, 15]: 5; Renal tubules scattered isolated necrosis and regeneration, numbers of animals [5, 15]: 1; Renal tubules zonal cortical degeneration/necrosis, numbers of animals [5, 15]: 5; Spleen lymphocytolysis, numbers of animals [5, 15]: 2; Spleen lymphoid and hematopoietic hyperplasia, numbers of animals [5, 15]: 2; Spleen red and white pulp hypocellularity, numbers of animals [5, 15]: 5; Renal tubules scattered isolated necrosis and regeneration, numbers of animals [5, 16]: 4; Spleen lymphocytolysis, numbers of animals [5, 16]: 3; Spleen lymphoid and hematopoietic hyperplasia, numbers of animals [5, 16]: 3; p-ERK level in tumors [6]: increased p-ERK level; p-AKT, p-S6 and p-4EBP-1 levels in tumors ([6]; sapanisertib 2.0 mg/Kg oral): reduced p-AKT as well as downstream effectors p-S6 and p-4EBP-1 levels; intrathoracic metastatic tumor burden [7]: not as effective as trametinib in abating metastasis; T1/2 in the presence of trametinib compared to sapanisertib alone [8]: approximately 50%; change in sapanisertib PK in the presence of trametinib [8]: no significant change; tolerability [9]: tolerated with some varying body weight fluctuation; tumor growth [9]: inhibited compared to vehicle-treated controls initially, but progression became evident over time; selectivity for PI3K (mTOR): > 100 fold

Q: What does the source list for CC(=O)Nc1cccc(-n2c(=O)n(C3CC3)c(=O)c3c(Nc4ccc(I)cc4F)n(C)c(=O)c(C)c32)c1 [trametinib]?
A: cytotoxicity / sensitivity of cells [1]: sensitive; sensitivity of cells ([2]; human cutaneous melanoma cells, regardless of Ras and NF1 mutation status): sensitive; Bcl-xl levels ([3]; canine MM cells): reduced Bcl-xl levels; cyclin expression (western blot) ([3]; canine MM cells): reduced the expression of cyclins D1 and B1; target inhibition in vitro (western blot) [3]: inhibited their respective Ras/MAPK and PI3K/Akt/mTOR signal transduction targets; p-ERK level in tumors [6]: less compared to vehicle-only treated mice; intrathoracic metastatic tumor burden [7]: significantly less metastatic tumor burdens in the thorax compared to control vehicle-treated mice; tumor growth [9]: inhibited compared to vehicle-treated controls initially, but progression became evident over time; IC50 (canine MM cell; read-out: IC50, inhibiting canine MM cell growth in vitro): ~10 nM; AUC [10]: 248 ng·h/mL; Cmax [10]: 8.03 ng/mL

Reference: article PMC8914349 (Molecular cancer therapeutics, 2020)
